# Data from ChEMBL document CHEMBL4342502, “Synthesis and Antichlamydial Activity of Molecules Based on Dysregulators of Cylindrical Proteases” (J Med Chem, 2020).
# The source made the active and inactive calls. The rule behind the calls is not given here.
# Experiments:
# [1] = Stability of the compound in simulated gastric fluid at 50 uM and pH 1.2 at 37 degree C measured up to 120 mins by HPLC-ESI/MS analysis; settings: simulated gi fluid, pH 1.2, 2 h
# [2] = (§1) Activation of recombinant human C-terminal 6xHis-tagged ClpP expressed in Escherichia coli assessed as induction of casein degradation at 0.1 to 1 uM using FITC-labelled casein as substrate pretreated with enzyme for 30 mins followed by substrate addition and measured every 3 mins for 3 hrs in absence of AAA+ chaperone by fluorescence based tecan-plate reader assay
# How it was run: (§2)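 Recombinant C-terminal His6-tagged ClpP, expressed in a clpAPX-null E. coli strain and purified (mammalian ClpP without mitochondrial signal, codon-optimized). ClpP at 1 or 0.1 μM (E. coli), 1 μM (human, mouse) or 6 μM (chlamydial ClpP1 and ClpP2) preincubated with compound or DMSO, 30 min, 32 °C, in HEPES pH 7.6/KCl/MgCl2/DTT/glycerol buffer. 20 μM FITC-casein then added. Fluorescence (ex 490/em 525 nm) read every 3 min for 3 h. At least three runs on at least two protein preparations.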
# [3] = Toxicity in Drosophila melanogaster assessed as survival rate at 0.25 to 1 mM; settings: 1000 µM
# How it was run: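 Drosophila SMART assay using third-instar larvae (72 ± 4 h) from ST and HB crosses. Larvae exposed in hydrated instant mashed-potato medium at 0.25, 0.5 and 1.0 mM final. Vehicle control: water with 1% Tween-80 and 3% ethanol. Survival of treated groups compared statistically with the vehicle control.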
# Escherichia coli [4] = test: Antibacterial activity against Escherichia coli K12 assessed as bacterial death up to 256 ug/ml measured after 16 hrs by broth microdilution method; type: functional, organism-based; settings: K-12
# How it was run: (§3)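 Broth microdilution in Mueller Hinton broth, triplicate. Direct colony suspension at 1.5 x 10^8 CFU/mL diluted to ~10^5 CFU/mL. Serial dilutions made from DMSO stocks at 1 mg/mL; vancomycin positive control, blank medium negative control. Incubated 16 h at optimum temperature. MIC is the lowest concentration without visible growth at 600 nm; mean of triplicate determinations.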
# Cryptococcus neoformans = test: Antifungal activity against Cryptococcus neoformans var. grubii H99 ATCC […] as fungal growth inhibition at 32 ug/ml measured after 16 hrs by broth microdilution method; type: functional, organism-based; settings: var. grubii H99 ATCC 208821
# Pseudomonas aeruginosa = test: Antibacterial activity against Pseudomonas aeruginosa ATCC 27853 assessed as bacterial growth inhibition at 32 ug/ml measured after 16 hrs by broth microdilution method; type: functional, organism-based
# Escherichia coli [5] = test: Antibacterial activity against Escherichia coli ATCC 25922 assessed as bacterial growth inhibition at 32 ug/ml measured after 16 hrs by broth microdilution method; type: functional, organism-based
# [6] = as §1, with “mouse” for “human”
# How it was run: as §2
# [7] = Mutagenicity in Drosophila melanogaster somatic cells assessed as frequency of clone formation in ST crosses at 0.25 to 1 mM by SMART assay; type: ADME; settings: 1000 µM
# How it was run: (§4)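 Drosophila SMART wing-spot assay, ST and HB crosses. Third-instar larvae (72 ± 4 h) placed on hydrated instant mashed potato medium containing compound at 0.25, 0.5 or 1.0 mM final. Negative control: water with 1% Tween-80 and 3% ethanol. Statistics by Frei and Würgler two-sided U test, P≤0.05.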
# [8] = Mutagenicity in Drosophila melanogaster somatic cells assessed as frequency of clone formation in HB crosses at 0.25 to 1 mM by SMART assay; type: ADME; settings: 1000 µM
# How it was run: as §4
# HeLa 229 = test: Cytotoxicity against human HeLa 229 cells assessed as reduction in cell viability at 50 ug/ml after 24 hrs by CCK-8 assay; type: cell-based; settings: hela 229, 24 h
# How it was run: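 HeLa 229 and HaCaT cells in DMEM with 10% FBS and 1% penicillin/streptomycin, 37 °C, 5% CO2, seeded at 5000 cells/well. Next day treated with 50 μg/mL in triplicate, with matching DMSO controls. After 24 h, CCK-8 added for 2 h; corrected absorbance read at 450 nm.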
# Escherichia coli [9] = test: Antibacterial activity against Escherichia coli K12 assessed as bacterial growth inhibition at 32 ug/ml measured after 16 hrs by broth microdilution method; type: functional, organism-based; settings: K-12
# How it was run: as §3
# Klebsiella pneumoniae = test: Antibacterial activity against Klebsiella pneumoniae ATCC 700603 assessed as bacterial growth inhibition at 32 ug/ml measured after 16 hrs by broth microdilution method; type: functional, organism-based
# Staphylococcus aureus [10] = test: Antibacterial activity against Staphylococcus aureus JE2 assessed as bacterial growth inhibition at 32 ug/ml measured after 16 hrs by broth microdilution method; type: functional, organism-based
# How it was run: as §3
# Acinetobacter baumannii = test: Antibacterial activity against Acinetobacter baumannii ATCC 19606 assessed as bacterial growth inhibition at 32 ug/ml measured after 16 hrs by broth microdilution method; type: functional, organism-based; settings: ATCC 19606 = CIP 70.34 = JCM 6841
# Staphylococcus aureus [11] = test: Antibacterial activity against Staphylococcus aureus JE2 assessed as bacterial death up to 256 ug/ml measured after 16 hrs by broth microdilution method; type: functional, organism-based
# How it was run: as §3
# Chlamydia trachomatis = test: as §1, with “Chlamydia trachomatis Serovar LGV-L2” for “human”, “6xhis-tagged ClpP1” for “6xHis-tagged ClpP”, “absence” for “absence of AAA+”
# How it was run: as §2
# [12] = Stability of compound in human liver microsomes at 1 ug/ml measured up to 60 mins in absence of NADPH by LC-MS/MS analysis; type: ADME, Microsome; settings: 1 h
# How it was run: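 Human liver microsomes (1.0 mg/mL protein) in 100 mM phosphate pH 7.4 with 10 mM MgCl2 and 2 mM NADPH, preincubated 10 min at 37 °C. Reaction started with compound at 1 μg/mL. Sampled at 0, 5, 15, 20, 30, 45 and 60 min and quenched in methanol with internal standard. Controls: no NADPH (negative), testosterone (positive). Analysed by LC-MS/MS, triplicate.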
# [13] = Drug metabolism in human liver microsomes assessed as amount of drug modified at 1 ug/ml […] in presence of NADPH by LC-MS/MS analysis; type: ADME, Microsome; settings: read-out: Drug metabolism
# [14] = Stability of compound in mouse pre-heated plasma at 50 uM incubated up to 120 mins by HPLC-ESI/MS analysis; type: ADME, cell-free; settings: 2 h
# How it was run: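 Compounds from 2.5 mM DMSO stocks incubated at 50 μM final in mouse plasma diluted to 80% with PBS, preheated, 37 °C, shaking. Sampled at 0, 15, 30, 60, 90 and 120 min and quenched with cold acetonitrile. Centrifuged; supernatant analysed by HPLC-ESI-MS. Peak area reported relative to time zero. Enalapril positive control; triplicate.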
SMILES,Stability [1],Activity [2],Activity [3],Activity (Escherichia coli [4]),inhibition (Cryptococcus neoformans),inhibition (Pseudomonas aeruginosa),inhibition (Escherichia coli [5]),Activity [6],Activity [7],Activity [8],Activity (HeLa 229),inhibition (Escherichia coli [9]),inhibition (Klebsiella pneumoniae),inhibition (Staphylococcus aureus [10]),inhibition (Acinetobacter baumannii),Activity (Staphylococcus aureus [11]),Activity (Chlamydia trachomatis),Stability [12],"metabolised at 10 min, 1 ug/ml [13] [%]",Stability [14]
CC(C)(C(=O)N1CCN(Cc2ccc(Cl)cc2)CC1)S(=O)(=O)c1ccc(C(F)(F)F)cn1,Stable,Not Active,Non-Toxic,inactive,inactive,inactive,inactive,Not Active,Non-Toxic,Non-Toxic,Non-Toxic,inactive,inactive,inactive,inactive,inactive,inactive,Stable,90,Stable
CC(C)(C(=O)NCCCc1ccccc1)S(=O)(=O)c1ccc(C(F)(F)F)cc1,Stable,Active,Non-Toxic,inactive,inactive,inactive,inactive,Active,Non-Toxic,Non-Toxic,Toxic,inactive,inactive,inactive,inactive,inactive,Active,Stable,90,Stable
